Source: ChEMBL document CHEMBL4261631, “Synthetic thiosemicarbazones as a new class of Mycobacterium tuberculosis protein tyrosine phosphatase A inhibitors” (Bioorg Med Chem, 2018)

Columns and labels:
[1] = biological target: T1, Low molecular weight protein-tyrosine phosphatase A (Mycobacterium tuberculosis) (UniProt P9WIA1); experiment: Inhibition of recombinant Mycobacterium tuberculosis PtpA at 25 uM using p-nitrophenyl phosphate as substrate preincubated for 10 mins followed by substrate addition and measured every minute for 10 mins by UV-VIS spectrophotometric analysis
T1 sequence (whole entry): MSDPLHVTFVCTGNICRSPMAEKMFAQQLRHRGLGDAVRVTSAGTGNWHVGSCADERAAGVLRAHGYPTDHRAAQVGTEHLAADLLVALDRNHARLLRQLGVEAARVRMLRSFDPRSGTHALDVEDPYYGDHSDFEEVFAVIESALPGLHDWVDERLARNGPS
How it was run: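 Single-point screen at 25 µM final (from 1 mM DMSO stock, 2.5% DMSO final). 50 nM recombinant Mtb PtpA in 20 mM imidazole pH 7.0, premixed with compound 10 min at 37 °C. Reaction started with 10 mM pNPP. A410 read each min for 10 min at 37 °C. Residual activity from absorbance difference 7 min minus 2 min versus no-inhibitor wells. Triplicate.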

[2] = biological target: T2, Low molecular weight protein-tyrosine phosphatase A (Mycobacterium tuberculosis, UniProt P9WIA1); experiment: Inhibition of recombinant Mycobacterium tuberculosis PtpA using p-nitrophenyl phosphate as substrate preincubated for 10 mins followed by substrate addition and measured every minute for 10 mins by UV-VIS spectrophotometric analysis
T2 sequence (P9WIA1 whole entry): T1 sequence (whole entry)
How it was run: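 Recombinant Mtb PtpA at 50 nM in 20 mM imidazole pH 7.0, premixed with inhibitor (0.5–50 µM, DMSO ≤4% v/v) 10 min at 37 °C. Started with 10 mM pNPP. A410 read each min for 10 min at 37 °C. Residual activity from 7 min minus 2 min absorbance versus no-inhibitor wells. IC50 by linear regression of % inhibition versus concentration. Triplicate, mean ± SD of three experiments.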

| SMILES | inhibition [1] [%] | IC50 [2] [µM] |
| --- | --- | --- |
| Cc1ccc(NC(=S)N/N=C/c2ccc3c(c2)OCO3)cc1 | 25.9 | – |
| COc1ccc(NC(=S)N/N=C/c2ccc([N+](=O)[O-])cc2)cc1 | 64.4 | 15.1 |
| COc1ccc(NC(=S)N/N=C/c2ccc(C)cc2)cc1 | 0 | – |
| COc1ccc(/C=N/NC(=S)Nc2ccc(OC)cc2)cc1 | 0 | – |
| Cc1ccc(NC(=S)N/N=C/c2ccc3ccccc3c2)cc1 | 29.3 | – |
| Cc1ccc(NC(=S)N/N=C/c2ccc(Cl)c(Cl)c2)cc1 | 23.4 | – |
| CN(C)c1ccc(/C=N/NC(=S)Nc2cccc3ccccc23)cc1 | 51.6 | – |
| Cc1ccc(NC(=S)N/N=C/c2ccccc2[N+](=O)[O-])cc1 | 21.6 | – |
| COc1ccc(NC(=S)N/N=C/c2ccc3ccccc3c2)cc1 | 23.7 | – |
| COc1ccc(NC(=S)N/N=C/c2ccc(Cl)cc2)cc1 | 1 | – |
| S=C(N/N=C/c1cccc2ccccc12)Nc1cccc2ccccc12 | 10.3 | – |
| COc1cc(/C=N/NC(=S)Nc2cccc3ccccc23)cc(OC)c1OC | 0 | – |
| Cc1ccc(NC(=S)N/N=C/c2ccc(Cl)cc2)cc1 | 4.9 | – |
| S=C(N/N=C/c1ccc(Cl)cc1)Nc1cccc2ccccc12 | 0 | – |
| COc1ccc(NC(=S)N/N=C/c2cc(OC)ccc2OC)cc1 | 0 | – |
| COc1ccc(/C=N/NC(=S)Nc2cccc3ccccc23)cc1 | 22.6 | – |
| Cc1ccc(/C=N/NC(=S)Nc2ccc(C)cc2)cc1 | 0.7 | – |
| COc1ccc(NC(=S)N/N=C/c2ccccc2)cc1 | 0 | – |
| Cc1ccc(NC(=S)N/N=C/c2ccc([N+](=O)[O-])cc2)cc1 | 37.2 | – |
| COc1ccc(NC(=S)N/N=C/c2ccc(OC)c(OC)c2)cc1 | 0 | – |
| COc1ccc(/C=N/NC(=S)Nc2cccc3ccccc23)cc1OC | 64.5 | 18.2 |
| COc1cc(/C=N/NC(=S)Nc2ccc(C)cc2)ccc1O | 8.8 | – |
| COc1ccc(NC(=S)N/N=C/c2cc(OC)c(OC)c(OC)c2)cc1 | 0 | – |

| SMILES | inhibition [1] [%] | IC50 [2] [µM] |
| --- | --- | --- |
| COc1ccc(/C=N/NC(=S)Nc2ccc(C)cc2)cc1OC | 6.6 | – |
| Cc1ccc(NC(=S)N/N=C/c2ccc(-c3ccccc3)cc2)cc1 | 26.3 | – |
| COc1cc(/C=N/NC(=S)Nc2ccc(C)cc2)cc(OC)c1OC | 0 | – |
| COc1ccc(OC)c(/C=N/NC(=S)Nc2cccc3ccccc23)c1 | 44.2 | – |
| COc1ccc(/C=N/NC(=S)Nc2ccc(C)cc2)cc1 | 8.9 | – |
| S=C(N/N=C/c1ccccc1)Nc1cccc2ccccc12 | 58.1 | – |
| S=C(N/N=C/c1ccc(Cl)c(Cl)c1)Nc1cccc2ccccc12 | 83.7 | 13.4 |
| COc1ccc(NC(=S)N/N=C/c2ccc(-c3ccccc3)cc2)cc1 | 41.2 | – |
| Cc1ccc(NC(=S)N/N=C/c2ccc(N(C)C)cc2)cc1 | 35.4 | – |
| COc1ccc(NC(=S)N/N=C/c2ccc(N(C)C)cc2)cc1 | 3.9 | – |
| COc1ccc(NC(=S)N/N=C/c2ccccc2[N+](=O)[O-])cc1 | 0 | – |
| COc1ccc(OC)c(/C=N/NC(=S)Nc2ccc(C)cc2)c1 | 2.8 | – |
| COc1ccc(NC(=S)N/N=C/c2cccc3ccccc23)cc1 | 22.7 | – |
| O=[N+]([O-])c1ccccc1/C=N/NC(=S)Nc1cccc2ccccc12 | 52.4 | – |
| Cc1ccc(NC(=S)N/N=C/c2cccc3ccccc23)cc1 | 33.7 | – |
| S=C(N/N=C/c1ccc2c(c1)OCO2)Nc1cccc2ccccc12 | 62.6 | 17.8 |
| COc1ccc(NC(=S)N/N=C/c2ccc3c(c2)OCO3)cc1 | 0 | – |
| Cc1ccc(NC(=S)N/N=C/c2ccccc2)cc1 | 16.6 | – |
| COc1ccc(NC(=S)N/N=C/c2ccc(O)c(OC)c2)cc1 | 6.6 | – |
| COc1ccc(NC(=S)N/N=C/c2ccc(Cl)c(Cl)c2)cc1 | 21.4 | – |
| COc1cc(/C=N/NC(=S)Nc2cccc3ccccc23)ccc1O | 0 | – |
| S=C(N/N=C/c1ccc2ccccc2c1)Nc1cccc2ccccc12 | 67.7 | 23.7 |
